Our source for the EC50 and Activity values is ChEMBL document CHEMBL1152669, “New R/S-3,4-dihydro-2,2-dimethyl-2H-1-benzopyrans as K(ATP) channel openers: modulation of the 4-position” (Bioorg Med Chem, 2009).

What is called EC50 is the concentration giving half of the maximal effect.

The source made the active and inactive calls. The calls are words filed in the database; no cut-off is given here. Some results are limits rather than exact numbers.

Assay [1] can be described thus: Channel opening activity at KATP channel in Wistar rat endothelium-denuded aortic ring assessed as relaxation of KCl-induced contraction. Format: tissue-based. To be noted: Aorta. A digest of the protocol:
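Thoracic aortic rings (3–4 mm, endothelium-free) from adult fed rats, 37 °C, O2/CO2 95/5 gassed; isometric tension. After 60 min equilibration, contracted with 30 mM KCl; once stable, drug added cumulatively to maximal relaxation or 300 µM. Relaxation as % of KCl contraction; EC50 (50% inhibition of plateau) from dose–response curves; mean ± SEM (n).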

For assay [2], the species on record is Rattus norvegicus. As to the kind of experiment: Channel opening activity at KATP channel in Wistar rat pancreatic islets assessed as glucose-induced residual insulin secretion at 10 uM after 90 mins by radioimmunology. A digest of the protocol: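 Islets from adult fed rats, groups of 10, preincubated 30 min at 37 °C in bicarbonate salt medium with 2.8 mM glucose, 0.5% dialyzed albumin, O2/CO2 gassed. Then incubated 90 min at 37 °C with 16.7 mM glucose plus drug. Insulin by radioimmunoassay against rat insulin standard; expressed as % of drug-free 16.7 mM glucose control; mean ± SEM (n).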

The species named for assay [3] is Rattus norvegicus. Kind of assay: Channel opening activity at KATP channel in Wistar rat pancreatic islets assessed as glucose-induced residual insulin secretion at 1 uM after 90 mins by radioimmunology.
Assay [4] is filed under the species Rattus norvegicus. As to the kind of experiment: Channel opening activity at KATP channel in Wistar rat pancreatic islets assessed as increase in rubidium outflow at 10 uM by scintillation counting. An outline of the steps:
(§1)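 Groups of 100 islets from adult fed rats loaded 60 min at 37 °C with 86Rb in bicarbonate medium with 16.7 mM glucose and 0.5% albumin, washed three times, then perifused at 1.0 mL/min. Effluent collected in 1-min fractions from min 31 to 90, counted by scintillation along with final islet content. Output as fractional outflow rate (% of islet content per min). Glibenclamide 10 µM used as KATP blocker.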

Assay [5] is filed under the species Rattus norvegicus. Kind of assay: Channel opening activity at KATP channel in Wistar rat pancreatic islets assessed as increase in rubidium outflow at 10 uM by scintillation counting in presence of glibenclamide. A digest of the protocol: as §1

For the compound `CC1(C)CC(NC(=S)Nc2cccnc2)c2cc(Br)ccc2O1` (stereo unspecified), in assay [1], the concentration giving a half-maximal response (EC50) stood at 3700 nM. Besides, the Activity in assay [2] came out at 44.3%.

As to `CC1(C)CC(NC(=S)Nc2cccc([N+](=O)[O-])c2)c2cc(Br)ccc2O1` (stereo unspecified), in assay [1], the EC50 was more than 10000 nM. The Activity in assay [3] was 64.3%; in assay [2], 13.5%.

Turning to `CC1(C)CC(NC(=S)Nc2ccsc2)c2cc(Br)ccc2O1` (stereo unspecified), the EC50 in assay [1] is more than 10000 nM. In assay [2], the Activity stood at 44%.

As to `CC1(C)CC(NC(=S)Nc2cccc(C#N)c2)c2cc(Br)ccc2O1` (stereo unspecified), in assay [1], the EC50 was 640 nM. In addition, the results for the Activity in assay [3] and in assay [2] were 65.5% and 14.2%, respectively.

On to `CC1(C)CC(NC(=S)Nc2cccc([N+](=O)[O-])c2)c2cc(F)ccc2O1` (stereo unspecified), for which the EC50 in assay [1] is more than 3000 nM. Further, the Activity worked out at 76.1% in assay [3] and 11.5% in assay [2].

As for `CC1(C)CC(NC(=S)Nc2ccc([N+](=O)[O-])cc2)c2cc(Cl)ccc2O1` (stereo unspecified), the EC50 in assay [1] was more than 10000 nM. Besides, the Activity in assay [3] was found to be 67.3%; in assay [2], 10.3%.

Consider `CC1(C)CC(NC(=S)Nc2cccc(C#N)c2)c2cc(F)ccc2O1` (stereo unspecified), for which the EC50 in assay [1] amounted to 2600 nM. The Activity in assay [3] came to 80%; in assay [2] it was 16.1%.

With `CC1(C)CC(NC(=S)Nc2ccc([N+](=O)[O-])cc2)c2cc(Br)ccc2O1` (stereo unspecified), the EC50 in assay [1] is more than 10000 nM. Further, the result in assay [4] was Active. The outcome in assay [5] was inactive. In addition, the Activity in assay [3] came out at 61.3%; in assay [2], 13.5%.

In the case of `CC1(C)CC(N/C(=N/C#N)Nc2ccc(Cl)cc2)c2cc(Br)ccc2O1` (stereo unspecified), the EC50 in assay [1] was determined as 11400 nM. Also, the Activity in assay [3] is 95.8%; in assay [2], 42.7%.

For the compound `CS/C(=N\c1cccc(C#N)c1)NC1CC(C)(C)Oc2ccc(Br)cc21` (stereo unspecified), the EC50 in assay [1] was more than 30000 nM. Moreover, the figures for the Activity in assay [3] and in assay [2] were 93.7% and 37.7%, respectively.

Take `CC1(C)CC(NC(=S)Nc2ccsc2)c2cc(Cl)ccc2O1` (stereo unspecified): the 50% effective concentration (EC50) in assay [1] is more than 3000 nM. In addition, the Activity in assay [2] turned out to be 51.9%.

As to `CC1(C)CC(N/C(=N/C#N)Nc2cccc(C#N)c2)c2cc(Br)ccc2O1` (stereo unspecified), the EC50 in assay [1] stood at 5200 nM. In addition, the Activity in assay [3] was 90.5%; in assay [2] it was 45.3%.

Consider `CC(N/C(=N\C#N)Nc1ccncc1)C(C)(C)C` (racemic) [PINACIDIL ANHYDROUS], for which the EC50 in assay [1] is 350 nM.

On to `CC1(C)CC(NC(=S)Nc2ccc([N+](=O)[O-])cc2)c2cc(F)ccc2O1` (stereo unspecified), for which the EC50 in assay [1] is more than 3000 nM. The Activity in assay [3] is 74.3%; in assay [2] it was 10.7%.

For `CC1=Nc2ccc(Cl)cc2S(=O)(=O)N1`, the Activity was determined as 87.5% in assay [3] and 73.9% in assay [2].

Turning to `CC1(C)CC(NC(=S)Nc2cccnc2)c2cc(Cl)ccc2O1` (stereo unspecified), the EC50 in assay [1] came out at 2800 nM. Moreover, the Activity in assay [2] came out at 50.2%.

As to `CC1(C)CC(NC(=S)Nc2ccc(C#N)cc2)c2cc(Br)ccc2O1` (stereo unspecified), the EC50 in assay [1] is more than 10000 nM. For the same compound, the Activity in assay [3] is 57.5%; in assay [2], 11.7%.

Regarding `CC1(C)Oc2ccc(C#N)cc2C(N2CCCC2=O)C1O` (racemic) [CROMAKALIM], the EC50 in assay [1] turned out to be 130 nM. Besides, the Activity in assay [3] was found to be 95.3%; in assay [2] it was 94.4%.

On to `CC1(C)CC(NC(=S)Nc2cccc([N+](=O)[O-])c2)c2cc(Cl)ccc2O1` (stereo unspecified), for which, in assay [1], the EC50 was more than 3000 nM. In addition, the Activity was 64.3% in assay [3] and 14.4% in assay [2].

With `CC1(C)CC(NC(=S)Nc2ccc(C#N)cc2)c2cc(Cl)ccc2O1` (stereo unspecified), the EC50 in assay [1] is more than 10000 nM. The figures for the Activity in assay [3] and in assay [2] were 47.8% and 10.6%, respectively.

As for `CC1(C)CC(NC(=S)Nc2ccc(C#N)cc2)c2cc(F)ccc2O1` (stereo unspecified), the EC50 in assay [1] is more than 3000 nM. Moreover, the Activity is 64.7% in assay [3] and 12% in assay [2].

As to `CC1(C)CC(NC(=S)Nc2cccnc2)c2cc(F)ccc2O1` (stereo unspecified), the EC50 in assay [1] worked out at 6600 nM. In addition, the Activity in assay [2] amounted to 62.1%.

For `CC1(C)CC(NC(=S)Nc2cccc(C#N)c2)c2cc(Cl)ccc2O1` (stereo unspecified), the EC50 in assay [1] was found to be 600 nM. Also, the Activity in assay [3] came to 66.2%; in assay [2] it was 15.8%.

Consider `CS/C(=N\c1ccc(Cl)cc1)NC1CC(C)(C)Oc2ccc(Br)cc21` (stereo unspecified), for which the EC50 in assay [1] is more than 10000 nM. Besides, the Activity in assay [3] came out at 89.4%; in assay [2] it was 40.8%.
